According to ChEMBL document CHEMBL1811814, “Synthesis and evaluation of indole, pyrazole, chromone and pyrimidine based conjugates for tumor growth inhibitory activities--development of highly efficacious cytotoxic agents” (Eur J Med Chem, 2010):

Columns and labels:
Type in all cases: functional
Design in all cases: scale not given: the % may be the effect or the level left
A498 = test: Growth inhibition of human A498 cells assessed tumor cell growth at 10^-5 M
Method in brief: (§1)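 NCI 60-human-tumor-cell-line panel screen. Each compound was tested at a single concentration of 10^-5 M, and percent growth of tumor cells was recorded for each cell line. Growth inhibition was expressed from these percent-growth values.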

PC-3 = test: Growth inhibition of human PC3 cells assessed tumor cell growth at 10^-5 M; method in brief: as §1
EKVX = test: Growth inhibition of human EKVX cells assessed tumor cell growth at 10^-5 M; method in brief: as §1
SNB-75 = test: Growth inhibition of human SNB75 cells assessed tumor cell growth at 10^-5 M
Method in brief: (§2)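 Single-dose screen at 10^-5 M across the 60 human tumor cell line panel, run to NCI standards. The value is the percent growth of each cell line in the presence of compound. Compounds active at this dose moved on to five-concentration testing (10^-4 to 10^-8 M).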

786-0 = test: Growth inhibition of human 786-0 cells assessed tumor cell growth at 10^-5 M; method in brief: as §1
M14 = test: Growth inhibition of human M14 cells assessed tumor cell growth at 10^-5 M; method in brief: as §1
HL-60(TB) = test: Growth inhibition of human HL-60(TB) cells assessed tumor cell growth at 10^-5 M
Method in brief: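 HL-60(TB), part of the 60-line panel, tested at a single concentration of 10^-5 M. The read-out is percent tumor cell growth relative to untreated growth.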

BT-549 = test: Growth inhibition of human BT549 cells assessed tumor cell growth at 10^-5 M; method in brief: as §1
HCT-116 = test: Growth inhibition of human HCT116 cells assessed tumor cell growth at 10^-5 M; method in brief: as §1
SN12C = test: Growth inhibition of human SN12C cells assessed tumor cell growth at 10^-5 M; method in brief: as §1
SK-OV-3 = test: Growth inhibition of human SKOV3 cells assessed tumor cell growth at 10^-5 M; method in brief: as §1
[1] = Growth inhibition of human […] cells assessed tumor cell growth at 10^-5 M; method in brief: as §1
IGROV-1 = test: Growth inhibition of human IGROV1 cells assessed tumor cell growth at 10^-5 M; method in brief: as §1
UACC-62 = test: Growth inhibition of human UACC62 cells assessed tumor cell growth at 10^-5 M; method in brief: as §2
LOX IMVI = test: Growth inhibition of human LOXIMVI cells assessed tumor cell growth at 10^-5 M; method in brief: as §1
UO-31 = test: Growth inhibition of human UO31 cells assessed tumor cell growth at 10^-5 M; method in brief: as §2
HOP-62 = test: Growth inhibition of human HOP62 cells assessed tumor cell growth at 10^-5 M; method in brief: as §1
SF-268 = test: Growth inhibition of human SF268 cells assessed tumor cell growth at 10^-5 M; method in brief: as §1
T47D = test: Growth inhibition of human T47D cells assessed tumor cell growth at 10^-5 M; method in brief: as §2
SW-620 = test: Growth inhibition of human SW620 cells assessed tumor cell growth at 10^-5 M; method in brief: as §2
A549 = test: Growth inhibition of human A549 cells assessed tumor cell growth at 10^-5 M; method in brief: as §1
OVCAR-3 = test: Growth inhibition of human OVCAR3 cells assessed tumor cell growth at 10^-5 M; method in brief: as §1
MOLT-4 = test: Growth inhibition of human MOLT4 cells assessed tumor cell growth at 10^-5 M; method in brief: as §1
SF-295 = test: Growth inhibition of human SF295 cells assessed tumor cell growth at 10^-5 M; method in brief: as §1
SK-MEL-5 = test: Growth inhibition of human SK-MEL-5 cells assessed tumor cell growth at 10^-5 M; method in brief: as §1
NCI-H322M = test: Growth inhibition of human NCI-H322M cells assessed tumor cell growth at 10^-5 M; method in brief: as §1
HCC 2998 = test: Growth inhibition of human HCC2998 cells assessed tumor cell growth at 10^-5 M; method in brief: as §1
ACHN = test: Growth inhibition of human ACHN cells assessed tumor cell growth at 10^-5 M; method in brief: as §1
NCI/ADR-RES = test: Growth inhibition of human NCI/ADR-RES cells assessed tumor cell growth at 10^-5 M; method in brief: as §1
NCI-H226 = test: Growth inhibition of human NCI-H226 cells assessed tumor cell growth at 10^-5 M; method in brief: as §1
RXF 393 = test: Growth inhibition of human RXF393 cells assessed tumor cell growth at 10^-5 M; method in brief: as §1
HT-29 = test: Growth inhibition of human HT-29 cells assessed tumor cell growth at 10^-5 M; method in brief: as §1
OVCAR-5 = test: Growth inhibition of human OVCAR5 cells assessed tumor cell growth at 10^-5 M; method in brief: as §1
DU-145 = test: Growth inhibition of human DU145 cells assessed tumor cell growth at 10^-5 M; method in brief: as §1
SF-539 = test: Growth inhibition of human SF539 cells assessed tumor cell growth at 10^-5 M; method in brief: as §1
NCI-H522 = test: Growth inhibition of human NCI-H522 cells assessed tumor cell growth at 10^-5 M; method in brief: as §1
CCRF-CEM = test: Growth inhibition of human CCRF-CEM cells assessed tumor cell growth at 10^-5 M; method in brief: as §1
SK-MEL-2 = test: Growth inhibition of human SK-MEL-2 cells assessed tumor cell growth at 10^-5 M; method in brief: as §1
KM12 = test: Growth inhibition of human KM12 cells assessed tumor cell growth at 10^-5 M; method in brief: as §1
CAKI-1 = test: Growth inhibition of human Caki1 cells assessed tumor cell growth at 10^-5 M; method in brief: as §1
NCI-H23 = test: Growth inhibition of human NCI-H23 cells assessed tumor cell growth at 10^-5 M; method in brief: as §1
K562 = test: Growth inhibition of human K562 cells assessed tumor cell growth at 10^-5 M; method in brief: as §1
SK-MEL-28 = test: Growth inhibition of human SK-MEL-28 cells assessed tumor cell growth at 10^-5 M; method in brief: as §1
MDA-MB-468 = test: Growth inhibition of human MDA-MB-468 cells assessed tumor cell growth at 10^-5 M; method in brief: as §1
MCF7 = test: Growth inhibition of human MCF7 cells assessed tumor cell growth at 10^-5 M; method in brief: as §1
SNB-19 = test: Growth inhibition of human SNB19 cells assessed tumor cell growth at 10^-5 M; method in brief: as §2
SR = test: Growth inhibition of human SR cells assessed tumor cell growth at 10^-5 M; method in brief: as §2
NCI-H460 = test: Growth inhibition of human NCI-H460 cells assessed tumor cell growth at 10^-5 M; method in brief: as §1
MDA-MB-435 = test: Growth inhibition of human MDA-MB-435 cells assessed tumor cell growth at 10^-5 M; method in brief: as §1
MDA-MB-231 = test: Growth inhibition of human MDA-MB-231 cells assessed tumor cell growth at 10^-5 M; method in brief: as §1
OVCAR-8 = test: Growth inhibition of human OVCAR8 cells assessed tumor cell growth at 10^-5 M; method in brief: as §1
COLO 205 = test: Growth inhibition of human COLO205 cells assessed tumor cell growth at 10^-5 M; method in brief: as §1
HOP-92 = test: Growth inhibition of human HOP92 cells assessed tumor cell growth at 10^-5 M; method in brief: as §1
OVCAR-4 = test: Growth inhibition of human OVCAR4 cells assessed tumor cell growth at 10^-5 M; method in brief: as §1
Malme-3M = test: Growth inhibition of human MALME-3M cells assessed tumor cell growth at 10^-5 M; method in brief: as §1
HCT-15 = test: Growth inhibition of human HCT15 cells assessed tumor cell growth at 10^-5 M; method in brief: as §1
U-251 = test: Growth inhibition of human U251 cells assessed tumor cell growth at 10^-5 M; method in brief: as §2
TK-10 = test: Growth inhibition of human TK10 cells assessed tumor cell growth at 10^-5 M; method in brief: as §2
[2] = Growth inhibition of human Hs 578T cells assessed tumor cell growth at 10^-5 M; method in brief: as §1
UACC-257 = test: Growth inhibition of human UACC257 cells assessed tumor cell growth at 10^-5 M; method in brief: as §2

O=C1C(=Cc2cn(Cc3ccccc3)c3ccccc23)C(=O)N(Cc2ccccc2)C(=O)N1Cc1ccccc1
Activity (A498): -95.7% | Activity (PC-3): 90.3% | Activity (EKVX): 97.5% | Activity (SNB-75): 44.9% | Activity (786-0): 93.2% | Activity (M14): 103.5% | Activity (HL-60(TB)): 96.4% | Activity (BT-549): 118.1% | Activity (HCT-116): 76.1% | Activity (SN12C): 101.3% | Activity (SK-OV-3): 47.7% | Activity [1]: 93.2% | Activity (IGROV-1): 75.7% | Activity (UACC-62): 53.1% | Activity (LOX IMVI): 87.1% | Activity (UO-31): 73.3% | Activity (HOP-62): 85.4% | Activity (SF-268): 87.5% | Activity (T47D): 51.6% | Activity (SW-620): 100.6% | Activity (A549): 80% | Activity (OVCAR-3): 97.7% | Activity (MOLT-4): 95.2% | Activity (SF-295): 34.3% | Activity (SK-MEL-5): 104.1% | Activity (NCI-H322M): 105% | Activity (HCC 2998): 97.4% | Activity (ACHN): 86.2% | Activity (NCI/ADR-RES): 105.7% | Activity (NCI-H226): -49.4% | Activity (RXF 393): 57.6% | Activity (HT-29): 110.8% | Activity (OVCAR-5): -7.2% | Activity (DU-145): 110.4% | Activity (SF-539): 83.5% | Activity (NCI-H522): 87.6% | Activity (CCRF-CEM): 117.9% | Activity (SK-MEL-2): 83.9% | Activity (KM12): 100.7% | Activity (CAKI-1): 94.6% | Activity (NCI-H23): 87.7% | Activity (K562): 81.4% | Activity (SK-MEL-28): 109.5% | Activity (MDA-MB-468): -71.7% | Activity (MCF7): 80.2% | Activity (SNB-19): 87.1% | Activity (SR): 87.2% | Activity (NCI-H460): 36% | Activity (MDA-MB-435): 108.2% | Activity (MDA-MB-231): 89.3% | Activity (OVCAR-8): 83.5% | Activity (COLO 205): 26.4% | Activity (HOP-92): 90.9% | Activity (OVCAR-4): 57.3% | Activity (Malme-3M): 104.8% | Activity (HCT-15): 85.7% | Activity (U-251): 75.6% | Activity (TK-10): 40.6% | Activity [2]: 90.7% | Activity (UACC-257): 52.9%

CC1=NN(c2cccc(Cl)c2)C(=O)/C1=C\c1cn(Cc2ccccc2)c2ccccc12
Activity (A498): 89.58% | Activity (PC-3): 84.66% | Activity (EKVX): 82.36% | Activity (SNB-75): 80.99% | Activity (786-0): 100.84% | Activity (M14): 93.78% | Activity (HL-60(TB)): 99.67% | Activity (BT-549): 107.13% | Activity (HCT-116): 81.87% | Activity (SN12C): 101.76% | Activity (SK-OV-3): 71.03% | Activity [1]: 88.18% | Activity (IGROV-1): 85.79% | Activity (UACC-62): 78.13% | Activity (LOX IMVI): 87% | Activity (UO-31): 71.93% | Activity (HOP-62): 81.96% | Activity (SF-268): 95.57% | Activity (T47D): 67.17% | Activity (SW-620): 93.2% | Activity (A549): 90.89% | Activity (OVCAR-3): 95.7% | Activity (MOLT-4): 89.6% | Activity (SF-295): 74.11% | Activity (SK-MEL-5): 90.4% | Activity (NCI-H322M): 105.8% | Activity (HCC 2998): 109.37% | Activity (ACHN): 84.07% | Activity (NCI/ADR-RES): 100.71% | Activity (NCI-H226): 16.9% | Activity (RXF 393): 92.68% | Activity (HT-29): 93.03% | Activity (OVCAR-5): 43.95% | Activity (DU-145): 103.96% | Activity (SF-539): 96.45% | Activity (NCI-H522): 86.7% | Activity (CCRF-CEM): 109.04% | Activity (SK-MEL-2): 90.21% | Activity (KM12): 93.39% | Activity (CAKI-1): 89.4% | Activity (NCI-H23): 88.9% | Activity (K562): 93.59% | Activity (SK-MEL-28): 98.38% | Activity (MDA-MB-468): 76.71% | Activity (MCF7): 72.9% | Activity (SNB-19): 93.46% | Activity (SR): 86.52% | Activity (NCI-H460): 55.83% | Activity (MDA-MB-435): 106.21% | Activity (MDA-MB-231): 89.94% | Activity (OVCAR-8): 97.42% | Activity (COLO 205): 96.36% | Activity (HOP-92): 94.45% | Activity (OVCAR-4): 88.56% | Activity (Malme-3M): 92.02% | Activity (HCT-15): 97.68% | Activity (U-251): 89.34% | Activity (TK-10): 154.6% | Activity [2]: 90.49% | Activity (UACC-257): 93.1%
